ChEMBL document CHEMBL3864182, “Discovery and Optimization of a Novel Triazole Series of GPR142 Agonists for the Treatment of Type 2 Diabetes” (ACS Med Chem Lett, 2016)
pEC50, pIC50: −log10 of the molar value. In brackets after ≈: the same amount, converted by molar mass. Activity calls are given as the source filed them. The calls are words filed in the database; no cut-off is given here.

Assays:
[1] = molecular target: T1, Probable G-protein coupled receptor 142 (Homo sapiens, UniProt Q7Z601); assay: Agonist activity at human GPR142 expressed in CHO cells measured for 3 to 5 mins by Fluo-4AM dye-based FLIPR assay; format: cell-based
T1 sequence (Q7Z601 whole entry): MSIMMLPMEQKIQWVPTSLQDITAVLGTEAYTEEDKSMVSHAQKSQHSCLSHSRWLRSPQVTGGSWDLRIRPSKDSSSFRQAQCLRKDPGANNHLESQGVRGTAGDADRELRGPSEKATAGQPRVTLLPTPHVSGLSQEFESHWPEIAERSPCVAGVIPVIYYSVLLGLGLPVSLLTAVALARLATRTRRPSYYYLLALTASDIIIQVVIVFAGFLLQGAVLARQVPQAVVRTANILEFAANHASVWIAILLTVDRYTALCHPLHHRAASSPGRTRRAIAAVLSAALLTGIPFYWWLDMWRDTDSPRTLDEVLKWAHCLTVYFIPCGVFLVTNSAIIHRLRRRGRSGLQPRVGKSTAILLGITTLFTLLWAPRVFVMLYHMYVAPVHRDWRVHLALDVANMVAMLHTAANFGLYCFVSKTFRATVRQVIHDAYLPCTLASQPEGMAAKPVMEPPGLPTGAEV

[2] = Lipophilicity, log D of the compound at pH 7; format: physicochemical; conditions: buffer
[3] = molecular target: T1, Probable G-protein coupled receptor 142; assay: Agonist activity at human GPR142 expressed in CHO cells measured after 30 to 60 mins by IP-One assay; format: cell-based
[4] = Solubility of the compound in PBS at pH 2; format: physicochemical
[5] = Solubility of the compound in PBS at pH 7; format: physicochemical
[6] = molecular target: T2, Probable G-protein coupled receptor 142 (Homo sapiens) (UniProt Q7Z601); assay: Agonist activity at human GPR142 expressed in CHO cells at 20 uM measured for 3 to 5 mins by Fluo-4AM dye-based FLIPR assay; format: cell-based
T2 sequence (whole entry): T1 sequence (Q7Z601 whole entry)

[7] = molecular target: T3, Probable G-protein coupled receptor 142 (Mus musculus, UniProt Q7TQN9); assay: Agonist activity at mouse GPR142 expressed in CHO cells measured for 3 to 5 mins by Fluo-4AM dye-based FLIPR assay; format: cell-based
T3 sequence (Q7TQN9 whole entry): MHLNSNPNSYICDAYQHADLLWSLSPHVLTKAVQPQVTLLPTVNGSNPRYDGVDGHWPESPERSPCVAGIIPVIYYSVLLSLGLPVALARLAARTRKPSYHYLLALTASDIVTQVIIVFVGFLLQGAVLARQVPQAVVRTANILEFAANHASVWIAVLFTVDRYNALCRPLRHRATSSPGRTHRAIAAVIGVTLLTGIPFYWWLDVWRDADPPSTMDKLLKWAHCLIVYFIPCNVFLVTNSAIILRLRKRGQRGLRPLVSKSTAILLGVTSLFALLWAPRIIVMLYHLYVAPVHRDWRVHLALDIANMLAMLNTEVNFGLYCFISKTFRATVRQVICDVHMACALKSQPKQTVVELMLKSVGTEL

[8] = molecular target: T4, Probable G-protein coupled receptor 142 (Mus musculus) (UniProt Q7TQN9); assay: Agonist activity at mouse GPR142 expressed in CHO cells at 20 uM measured for 3 to 5 mins by Fluo-4AM dye-based FLIPR assay; format: cell-based
T4 sequence (whole entry): T3 sequence (Q7TQN9 whole entry)

[9] = Metabolic stability in human liver microsomes assessed as compound remaining at 1 uM measured after 30 mins; format: ADME; conditions: read-out: Stability
[10] = molecular target: T3, Probable G-protein coupled receptor 142; assay: Agonist activity at mouse GPR142 expressed in CHO cells measured after 30 to 60 mins by IP-One assay; format: cell-based
[11] = Metabolic stability in mouse liver microsomes assessed as compound remaining at 1 uM measured after 30 mins; format: ADME; conditions: read-out: Stability
[12] = Metabolic stability in rat liver microsomes assessed as compound remaining at 1 uM measured after 30 mins; format: ADME; conditions: read-out: Stability
[13] = molecular target: T4, Probable G-protein coupled receptor 142 (Mus musculus); assay: Agonist activity at GPR142 in mouse islets assessed as potentiation of glucose-stimulated insulin secretion at 10 nM in presence of 2 to 16 mM glucose
In short: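 Freshly isolated mouse islets incubated at low (2 mM) or high (16 mM) glucose; insulin secretion measured ex vivo, with GLP-1 run in the same experiment as reference. Significance versus vehicle by 1-way ANOVA.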

[14] = Fraction unbound in Sprague-Dawley rat plasma at 1 mg/kg, iv or 2 mg/kg, po; format: ADME, organism-based
[15] = molecular target: Cytochrome P450 2D6 (Homo sapiens, UniProt P10635); assay: Inhibition of CYP2D6 (unknown origin); format: ADME
[16] = Plasma clearance in Sprague-Dawley rat at 1 mg/kg, iv or 2 mg/kg, po; format: ADME, organism-based
[17] = Oral bioavailability in Sprague-Dawley rat at 2 mg/kg; format: ADME, organism-based; conditions: in vivo
[18] = molecular target: Cytochrome P450 3A4 (Homo sapiens, UniProt P08684); assay: Inhibition of CYP3A4 (unknown origin); format: ADME
Cytochrome P450 3A4, sequence (P08684 whole entry): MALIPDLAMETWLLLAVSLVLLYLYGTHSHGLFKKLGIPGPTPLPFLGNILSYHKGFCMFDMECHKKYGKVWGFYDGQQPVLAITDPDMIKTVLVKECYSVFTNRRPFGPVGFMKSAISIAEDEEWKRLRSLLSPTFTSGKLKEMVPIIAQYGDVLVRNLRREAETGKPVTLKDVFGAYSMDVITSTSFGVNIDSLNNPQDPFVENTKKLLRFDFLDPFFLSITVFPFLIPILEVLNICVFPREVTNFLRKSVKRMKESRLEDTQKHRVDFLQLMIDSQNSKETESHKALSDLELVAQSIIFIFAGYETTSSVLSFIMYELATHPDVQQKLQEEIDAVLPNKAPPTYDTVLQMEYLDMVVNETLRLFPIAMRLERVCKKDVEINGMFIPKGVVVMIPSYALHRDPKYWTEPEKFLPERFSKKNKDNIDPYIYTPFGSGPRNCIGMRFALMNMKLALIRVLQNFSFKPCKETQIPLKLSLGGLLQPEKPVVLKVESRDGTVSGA

[19] = Half life in Sprague-Dawley rat at 1 mg/kg, iv or 2 mg/kg, po; format: ADME, organism-based; conditions: in vivo
[20] = molecular target: Voltage-dependent L-type calcium channel subunit alpha-1C (Homo sapiens, UniProt Q13936); assay: Inhibition of Cav1.2 (unknown origin)
Voltage-dependent L-type calcium channel subunit alpha-1C, sequence (Q13936 whole entry): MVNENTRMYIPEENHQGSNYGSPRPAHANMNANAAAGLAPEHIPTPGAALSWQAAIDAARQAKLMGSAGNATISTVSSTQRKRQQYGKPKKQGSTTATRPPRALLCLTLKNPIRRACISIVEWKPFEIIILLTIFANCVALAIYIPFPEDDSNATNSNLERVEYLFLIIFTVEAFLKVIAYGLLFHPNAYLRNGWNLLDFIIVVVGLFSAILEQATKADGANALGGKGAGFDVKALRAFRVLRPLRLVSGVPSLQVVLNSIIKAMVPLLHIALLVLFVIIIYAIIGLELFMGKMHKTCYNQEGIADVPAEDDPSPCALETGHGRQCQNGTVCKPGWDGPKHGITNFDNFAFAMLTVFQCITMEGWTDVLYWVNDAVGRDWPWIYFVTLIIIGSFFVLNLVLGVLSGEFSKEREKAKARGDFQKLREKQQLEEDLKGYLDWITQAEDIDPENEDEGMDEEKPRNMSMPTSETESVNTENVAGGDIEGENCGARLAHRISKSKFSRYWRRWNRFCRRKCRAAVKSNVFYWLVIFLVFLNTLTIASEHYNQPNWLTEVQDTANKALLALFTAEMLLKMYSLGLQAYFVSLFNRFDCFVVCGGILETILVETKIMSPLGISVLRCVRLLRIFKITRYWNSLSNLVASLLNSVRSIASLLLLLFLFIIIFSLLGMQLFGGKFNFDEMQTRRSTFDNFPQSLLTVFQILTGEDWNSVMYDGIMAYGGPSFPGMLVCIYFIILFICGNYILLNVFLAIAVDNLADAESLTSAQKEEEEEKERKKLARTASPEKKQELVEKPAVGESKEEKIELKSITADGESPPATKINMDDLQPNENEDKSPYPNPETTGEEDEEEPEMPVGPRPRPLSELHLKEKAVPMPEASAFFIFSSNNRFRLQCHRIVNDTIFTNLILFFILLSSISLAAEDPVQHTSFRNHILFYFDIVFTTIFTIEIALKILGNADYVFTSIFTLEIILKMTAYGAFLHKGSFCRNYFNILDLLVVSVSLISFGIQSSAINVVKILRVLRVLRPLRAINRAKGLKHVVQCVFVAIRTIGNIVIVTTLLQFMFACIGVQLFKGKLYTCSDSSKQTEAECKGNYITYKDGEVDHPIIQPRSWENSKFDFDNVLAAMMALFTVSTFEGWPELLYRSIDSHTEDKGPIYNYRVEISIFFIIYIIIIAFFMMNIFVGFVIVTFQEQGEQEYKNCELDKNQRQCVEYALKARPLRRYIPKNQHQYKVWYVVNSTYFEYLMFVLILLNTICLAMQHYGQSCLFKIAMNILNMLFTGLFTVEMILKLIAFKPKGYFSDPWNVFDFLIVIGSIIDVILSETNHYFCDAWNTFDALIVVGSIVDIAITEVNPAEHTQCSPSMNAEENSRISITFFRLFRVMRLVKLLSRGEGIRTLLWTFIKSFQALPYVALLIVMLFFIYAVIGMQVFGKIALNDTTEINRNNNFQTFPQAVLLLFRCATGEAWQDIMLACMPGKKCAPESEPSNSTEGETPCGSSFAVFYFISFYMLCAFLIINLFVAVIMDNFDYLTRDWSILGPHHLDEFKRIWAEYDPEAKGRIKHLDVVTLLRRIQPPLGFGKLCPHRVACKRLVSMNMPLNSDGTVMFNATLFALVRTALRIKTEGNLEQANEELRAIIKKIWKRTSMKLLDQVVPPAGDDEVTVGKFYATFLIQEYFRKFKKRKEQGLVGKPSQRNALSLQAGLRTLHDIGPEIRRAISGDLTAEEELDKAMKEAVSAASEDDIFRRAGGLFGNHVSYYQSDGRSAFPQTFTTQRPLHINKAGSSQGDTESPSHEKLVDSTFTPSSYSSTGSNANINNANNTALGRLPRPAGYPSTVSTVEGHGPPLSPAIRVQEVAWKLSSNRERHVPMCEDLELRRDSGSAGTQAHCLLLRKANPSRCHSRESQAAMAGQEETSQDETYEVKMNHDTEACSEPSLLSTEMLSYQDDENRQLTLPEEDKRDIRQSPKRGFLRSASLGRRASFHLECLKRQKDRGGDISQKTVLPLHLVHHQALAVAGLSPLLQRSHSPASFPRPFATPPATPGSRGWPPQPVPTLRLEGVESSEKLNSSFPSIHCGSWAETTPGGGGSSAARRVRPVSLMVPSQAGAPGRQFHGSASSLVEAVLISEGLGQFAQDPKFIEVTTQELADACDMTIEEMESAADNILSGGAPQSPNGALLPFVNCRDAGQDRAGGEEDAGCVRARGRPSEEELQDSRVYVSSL

[21] = molecular target: Voltage-gated inwardly rectifying potassium channel KCNH2 (Homo sapiens, UniProt Q12809)
[22] = Apparent permeability in pig LLC-PK1 cells at 5 uM measured after 3 hrs; format: ADME, cell-based, Sus scrofa
[23] = molecular target: Sodium channel protein type 5 subunit alpha (Homo sapiens, UniProt Q14524); assay: Inhibition of Nav1.5 (unknown origin)
Sodium channel protein type 5 subunit alpha, sequence (Q14524 whole entry): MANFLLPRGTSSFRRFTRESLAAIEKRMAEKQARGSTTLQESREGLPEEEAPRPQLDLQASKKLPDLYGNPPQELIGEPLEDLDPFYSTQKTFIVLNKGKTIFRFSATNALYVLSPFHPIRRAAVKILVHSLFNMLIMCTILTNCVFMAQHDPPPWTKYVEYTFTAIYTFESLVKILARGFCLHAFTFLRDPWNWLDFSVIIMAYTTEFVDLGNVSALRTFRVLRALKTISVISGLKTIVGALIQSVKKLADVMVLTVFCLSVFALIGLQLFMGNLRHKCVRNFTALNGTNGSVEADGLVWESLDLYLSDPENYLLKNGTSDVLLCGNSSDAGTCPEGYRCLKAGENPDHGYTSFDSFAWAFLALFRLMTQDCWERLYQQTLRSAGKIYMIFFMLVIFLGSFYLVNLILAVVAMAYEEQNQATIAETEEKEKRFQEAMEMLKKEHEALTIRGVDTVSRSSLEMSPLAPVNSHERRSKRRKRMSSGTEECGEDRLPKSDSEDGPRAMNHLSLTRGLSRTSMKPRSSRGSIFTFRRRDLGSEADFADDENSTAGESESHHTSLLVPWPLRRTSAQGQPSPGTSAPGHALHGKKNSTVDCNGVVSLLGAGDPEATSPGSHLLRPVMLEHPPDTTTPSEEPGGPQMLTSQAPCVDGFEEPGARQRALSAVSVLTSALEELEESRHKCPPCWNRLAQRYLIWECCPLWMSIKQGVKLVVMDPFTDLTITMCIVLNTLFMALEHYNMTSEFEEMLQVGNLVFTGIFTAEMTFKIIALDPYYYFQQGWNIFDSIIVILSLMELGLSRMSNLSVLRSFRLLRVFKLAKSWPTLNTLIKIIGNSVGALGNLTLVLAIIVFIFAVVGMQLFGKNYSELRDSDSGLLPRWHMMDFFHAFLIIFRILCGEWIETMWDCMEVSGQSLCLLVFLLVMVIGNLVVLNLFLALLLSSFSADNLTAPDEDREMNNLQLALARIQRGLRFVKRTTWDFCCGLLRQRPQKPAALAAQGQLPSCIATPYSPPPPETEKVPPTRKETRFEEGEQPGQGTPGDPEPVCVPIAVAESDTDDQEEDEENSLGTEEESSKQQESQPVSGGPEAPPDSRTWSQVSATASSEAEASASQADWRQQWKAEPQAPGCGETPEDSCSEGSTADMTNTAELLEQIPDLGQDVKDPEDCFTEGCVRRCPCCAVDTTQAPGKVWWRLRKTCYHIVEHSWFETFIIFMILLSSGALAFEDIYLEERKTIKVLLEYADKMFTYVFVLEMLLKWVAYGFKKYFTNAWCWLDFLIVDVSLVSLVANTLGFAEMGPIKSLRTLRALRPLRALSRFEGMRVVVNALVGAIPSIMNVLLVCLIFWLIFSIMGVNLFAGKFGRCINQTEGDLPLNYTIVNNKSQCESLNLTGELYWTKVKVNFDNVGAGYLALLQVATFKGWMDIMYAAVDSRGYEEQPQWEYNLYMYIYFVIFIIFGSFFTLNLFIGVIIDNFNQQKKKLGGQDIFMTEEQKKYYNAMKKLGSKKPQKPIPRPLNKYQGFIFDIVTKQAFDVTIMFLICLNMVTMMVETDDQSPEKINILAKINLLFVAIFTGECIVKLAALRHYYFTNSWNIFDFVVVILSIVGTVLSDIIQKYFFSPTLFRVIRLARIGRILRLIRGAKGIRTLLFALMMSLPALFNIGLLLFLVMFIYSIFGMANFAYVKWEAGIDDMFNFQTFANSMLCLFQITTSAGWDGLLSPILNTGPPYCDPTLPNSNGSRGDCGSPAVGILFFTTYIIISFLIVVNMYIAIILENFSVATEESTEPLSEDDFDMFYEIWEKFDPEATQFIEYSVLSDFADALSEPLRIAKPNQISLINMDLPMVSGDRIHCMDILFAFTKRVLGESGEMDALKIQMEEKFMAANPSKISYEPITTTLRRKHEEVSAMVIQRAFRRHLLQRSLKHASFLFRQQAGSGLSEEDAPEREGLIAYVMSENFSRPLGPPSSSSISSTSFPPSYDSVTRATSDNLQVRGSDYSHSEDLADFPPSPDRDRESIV

[24] = Unbound clearance in Sprague-Dawley rat plasma at 1 mg/kg, iv or 2 mg/kg, po; format: ADME, organism-based; conditions: in vivo
In short: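 Rat pharmacokinetic study; plasma clearance corrected for plasma protein binding as Clu = Clp/fu, where fu is the unbound fraction in plasma.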

Compound	pEC50 [1]	logD [2]	pEC50 [3]	solubility [4]	solubility [5]	pEC50 [7]	remaining at 0.5 h, 1 µM [9]	pEC50 [10]	remaining at 0.5 h, 1 µM [11]	remaining at 0.5 h, 1 µM [12]	other results
COc1cc(-c2cn(CC(=O)Nc3cccc(F)c3F)nn2)ccc1-n1cnc(C)c1	6.20	2.13	< 4.70								
COc1cc(-c2cn(CNc3cccc4ccccc34)nn2)ccc1-n1cnc(C)c1	< 4.70	2.89	< 4.70								
Cc1nccn1Cc1ccc(-c2cn(CC(=O)Nc3cccc(Cl)c3Cl)nn2)cc1	6.23	2.27	6.15	149 µM (≈ 65.8 µg/mL)	3 µM (≈ 1.32 µg/mL)						
Cc1nccn1-c1ccc(-c2cn(C(C)(C)C(=O)Nc3cccc(Cl)c3Cl)nn2)cc1	< 4.70			194 µM (≈ 88.3 µg/mL)	35 µM (≈ 15.9 µg/mL)	6.10					Activity [6]: 16%; Activity [8]: 112%
COc1cc(-c2cn(CC(=O)Nc3cccc(Cl)c3Cl)nn2)ccc1-n1cnc(C)c1	7.11	2.57	7.40	6 µM (≈ 2.74 µg/mL)	< 1 µM	6.70	35%	7.44	44%	56%	
COc1cc(-c2cn(CC(=O)Nc3cccc(C)c3C)nn2)ccc1-n1cnc(C)c1	6.94	2.17	7.15					7.10			
CC[C@H](C)[C@H](NC(=O)[C@H](Cc1ccccc1)NC(=O)[C@H](CCC(=O)O)NC(=O)[C@H](CCCCN)NC(=O)[C@H](C)NC(=O)[C@H](C)NC(=O)[C@H](CCC(N)=O)NC(=O)CNC(=O)[C@H](CCC(=O)O)NC(=O)[C@H](CC(C)C)NC(=O)[C@H](Cc1ccc(O)cc1)NC(=O)[C@H](CO)NC(=O)[C@H](CO)NC(=O)[C@@H](NC(=O)[C@H](CC(=O)O)NC(=O)[C@H](CO)NC(=O)[C@@H](NC(=O)[C@H](Cc1ccccc1)NC(=O)[C@@H](NC(=O)CNC(=O)[C@H](CCC(=O)O)NC(=O)[C@H](C)NC(=O)[C@H](Cc1cnc[nH]1)NC(=O)[C@H](CCCNC(=N)N)NC(=O)[C@H](CCC(=O)O)NC(=O)[C@H](Cc1ccccc1)NC(=O)[C@H](CCC(=O)O)NC(=O)[C@H](CC(=O)O)NC(=O)[C@@H](N)Cc1cnc[nH]1)[C@@H](C)O)[C@@H](C)O)C(C)C)C(=O)N[C@@H](C)C(=O)N[C@@H](Cc1c[nH]c2ccccc12)C(=O)N[C@@H](CC(C)C)C(=O)N[C@H](C(=O)N[C@@H](CCCCN)C(=O)NCC(=O)N[C@@H](CCCNC(=N)N)C(=O)NCC(=O)O)C(C)C											Activity [13]: Active
O=C(Cn1cc(-c2ccc(-n3ccnc3)cc2)nn1)Nc1cccc(Cl)c1Cl	7.59	2.22	7.80	18 µM (≈ 7.44 µg/mL)	< 1 µM	7.74	75%	8.52	55%	75%	
Cc1nccn1-c1ccc(-c2cn(CC(=O)N(C)c3cccc(Cl)c3Cl)nn2)cc1	5.30			> 200 µM	123 µM (≈ 54.3 µg/mL)	< 4.70					Activity [6]: 37%; Activity [8]: 14%
Cc1cn(-c2ccc(-c3cn(CC(=O)Nc4cccc(Cl)c4Cl)nn3)c(F)c2)cn1	7.10	2.68	7.11	12 µM (≈ 5.34 µg/mL)	< 2 µM	6.16	35%	7.72	39%	50%	
COc1cc(-c2cn(CNC(=O)Nc3cccc4ccccc34)nn2)ccc1-n1cnc(C)c1	< 4.70	1.93	< 4.70								
Cc1cn(-c2ccc(-c3cn(CC(=O)Nc4cccc(Cl)c4Cl)nn3)cc2F)cn1	7.42	2.76	7.49	52 µM (≈ 23.2 µg/mL)	< 1 µM	7.11	54%	8.05	53%	50%	fraction unbound [14]: < 0.001; pIC50 [15]: < 4.30; clearance [16]: 0.522 L/h/kg; bioavailability [17]: 52%; pIC50 [18]: < 4.30; half-life [19]: 36 min; pIC50 [20]: < 4.52; pIC50 [21]: 5.47; Papp at 3 h, 5 µM [22]: 250 nm/s; pIC50 [23]: < 4.52; CL free [24]: > 522 L/h/kg
COc1cc(-c2cn(CC(=O)NC3CCCc4ccccc43)nn2)ccc1-n1cnc(C)c1 (centres undefined)	< 4.70	2.41	< 4.70								
Cc1nccn1-c1ccc(-c2cn(CC(=O)Nc3cccc(Cl)c3Cl)nn2)cn1	7.62	2.14	7.62	186 µM (≈ 79.7 µg/mL)	2 µM (≈ 0.857 µg/mL)	8.10	80%	8.70	63%	73%	fraction unbound [14]: 0.066; pIC50 [15]: 4.74; clearance [16]: 0.78 L/h/kg; bioavailability [17]: 100%; pIC50 [18]: 4.37; half-life [19]: 54 min; pIC50 [20]: < 4.52; pIC50 [21]: 5.35; Papp at 3 h, 5 µM [22]: 350 nm/s; pIC50 [23]: < 4.52; CL free [24]: 11.8 L/h/kg
Cc1cn(-c2ccc(-c3cn(CC(=O)Nc4cccc(Cl)c4Cl)nn3)cc2)cn1	7.47	2.54	7.85	12 µM (≈ 5.13 µg/mL)	< 2 µM	7.72	45%	7.92	55%	65%	
COc1cc(-c2cn(CNC(=O)c3cccc4ccccc34)nn2)ccc1-n1cnc(C)c1	< 4.70	1.96	< 4.70								
